Laboratory results from ChEMBL document CHEMBL1151423, “Pharmacokinetics-pharmacodynamics of gatifloxacin in a lethal murine Bacillus anthracis inhalation infection model” (Antimicrob Agents Chemother, 2007).
≈ marks a conversion by molar mass, not a printed value.

What was measured:
Mus musculus [1] = assay: Tlag in mouse at 10 to 100 mg/kg, ip; assay type: ADME, organism-based; parameters: dose 10-100 mg/kg, route intraperitoneal; conditions: in vivo
In short: (§1)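 Mice, three groups, each received a single intraperitoneal gatifloxacin dose of 10, 50 or 100 mg/kg. Sera were taken by exsanguination under anaesthesia from three mice per group at 0.25–12 h post-dose and stored at −70°C. Levels were measured by bioassay (S. aureus ATCC 29213 indicator; standard curve in control mouse serum) in triplicate, detection range 0.12–64 μg/ml. Pooled data were fitted by maximum likelihood to a two-compartment model with first-order absorption and lag time.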

Mus musculus [2] = assay: Apparent distribution clearance in mouse at 10 to 100 mg/kg, ip; assay type: ADME, organism-based; parameters: dose 10-100 mg/kg, route intraperitoneal; conditions: in vivo; in short: as §1
[3] = Half life in human; assay type: ADME, organism-based; conditions: in vivo
[4] = Ratio of AUC (0 to 24 hrs) for Staphylococcus infected patient to MIC for Staphylococcus; assay type: functional
[5] = Apparent total clearance in human; assay type: ADME, organism-based; conditions: in vivo, read-out: CLt/F (converted)
[6] = Apparent total clearance in mouse at 10 to 100 mg/kg, ip; assay type: ADME, organism-based; parameters: dose 10-100 mg/kg, route intraperitoneal; conditions: in vivo, read-out: CLt/F (converted); in short: as §1
[7] = Half life in mouse at 10 to 100 mg/kg, ip; assay type: ADME, organism-based; parameters: dose 10-100 mg/kg, route intraperitoneal; conditions: in vivo; in short: as §1
[8] = Ratio of AUC (0 to 24 hrs) for Enterococcus infected patient to MIC for Enterococcus; assay type: functional
Mus musculus [9] = assay: Apparent peripheral volume of distribution in mouse at 10 to 100 mg/kg, ip; assay type: ADME, organism-based; parameters: dose 10-100 mg/kg, route intraperitoneal; conditions: in vivo; in short: as §1
Mus musculus [10] = assay: Apparent volume of distribution with respect to the bioavailability in mouse at 10 to 100 mg/kg, ip; assay type: ADME, organism-based; conditions: in vivo; in short: as §1
[11] = Ratio of AUC (0 to 24 hrs) for Staphylococcus aureus infected ICR/Swiss mouse model to MIC for Staphylococcus aureus; assay type: functional
Bacillus anthracis = assay: Antimicrobial activity against Bacillus anthracis Ames after 18 hrs by microdilution method; assay type: functional

SMILES: COc1c(N2CCNC(C)C2)c(F)cc2c(=O)c(C(=O)O)cn(C3CC3)c12 (configuration not stated) [GATIFLOXACIN]
- Tlag (Mus musculus [1]): 0.23 h
- CLd/F (Mus musculus [2]): 128 mL/min/kg
- half-life [3]: 9 h
- Ratio [4]: 85
- CL/F [5]: 1.67 mL/min/kg
- CL/F [6]: 45 mL/min/kg
- half-life [7]: 0.6 h
- Ratio [8]: 85
- Vp/F (Mus musculus [9]): 1.6 L/kg
- Vc/F (Mus musculus [10]): 0.2 L/kg
- Ratio [11]: 83
- MIC (Bacillus anthracis): 0.125 µg/mL (≈ 0.333 µM)
